Activity calls are given as the source filed them. The rule behind the calls is not given here.
Assays:
Solanum lycopersicum = test: Phytotoxicity against Solanum lycopersicum (tomato) leaves; format: organism-based; conditions: in vivo
Medicago sativa = test: Phytotoxicity against Medicago sativa (alfalfa) assessed as seed germination; format: organism-based; conditions: in vivo
Pythium aphanidermatum = test: Antifungal activity against Pythium aphanidermatum assessed as radial growth inhibition at 10 to 100 uM; format: functional, organism-based
Method in brief: (§1)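 Initial screen on PDA plates (10 mL) amended with 10 or 100 μM compound, added from DMSO stocks (DMSO not exceeding 0.001% v/v) to warm (50 °C) sterile medium before pouring. Radial growth was compared with growth on unamended medium. Error bars are standard deviation.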

Rhizoctonia solani = test: Antifungal activity against Rhizoctonia solani assessed as radial growth inhibition at 10 to 100 uM; format: functional, organism-based; method in brief: as §1
Alternaria alternata = test: Antifungal activity against Alternaria alternata assessed as radial growth inhibition at 100 uM; format: functional; conditions: read-out: GI; method in brief: as §1
Botrytis cinerea [1] = test: Antifungal activity against Botryotinia fuckeliana isolate Bcl16 assessed as radial growth inhibition at 10 to 100 uM; format: functional, organism-based; method in brief: as §1
Neurospora crassa = test: Antifungal activity against Neurospora crassa strain 74-OR23-1A assessed as radial growth inhibition at 100 uM; format: functional, organism-based; method in brief: as §1
Botrytis cinerea [2] = test: Antifungal activity against Botryotinia fuckeliana isolate Bcl16 assessed as radial growth inhibition during advanced test phase at 10 to 50 uM at 22 degC measured after 48 hr; format: functional, organism-based
Method in brief: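 B. cinerea isolate BcI16 was grown on PDA amended with compound across 0-50 μM, added from DMSO stock (≤0.001% v/v final) to 50 °C medium. Plates were incubated at 22 °C for 48 h, then radial growth was measured against unamended controls.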

Penicillium digitatum = test: Antifungal activity against Penicillium digitatum assessed as radial growth inhibition at 100 uM; format: functional; conditions: read-out: GI; method in brief: as §1
Sclerotinia sclerotiorum = test: Antifungal activity against Sclerotinia sclerotiorum isolate 1980 assessed as radial growth inhibition during advanced test phase at 10 to 50 uM at 17 degC measured after 48 hr; format: functional, organism-based
Method in brief: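 S. sclerotiorum isolate 1980 was grown on PDA amended with compound across 0-50 μM, added from DMSO stock (≤0.001% v/v final) to 50 °C medium. Plates were incubated at 17 °C for 48 h, then radial growth was measured against unamended controls.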

SMILES | Activity (Solanum lycopersicum) | Activity (Medicago sativa) | growth inhibition (GI) (Pythium aphanidermatum) | growth inhibition (GI) (Rhizoctonia solani) | inhibition of growth at 100 µM (Alternaria alternata) [%] | growth inhibition (GI) (Botrytis cinerea [1]) | growth inhibition (GI) (Neurospora crassa) | growth inhibition (GI) (Botrytis cinerea [2]) | inhibition of growth at 100 µM (Penicillium digitatum) [%] | growth inhibition (GI) (Sclerotinia sclerotiorum)
CC/C(C(=O)c1ccc(Cl)cc1)=C(/N)C(F)(F)F | Non-toxic | Non-toxic | Active | Active | ≤ 50 | Active |  |  |  | 
N/C(=C\C(=O)c1ccc(F)cc1)C(F)(F)F | Non-toxic | Non-toxic | Active | Active | ≤ 50 | Active | Active |  |  | 
N/C(=C\C(=O)c1ccc(Cl)cc1)C(F)(F)F | Non-toxic | Non-toxic | Active | Active | ≤ 50 | Active | Active | Active | > 50 | 
N/C(=C\C(=O)c1ccc(Cl)cc1)C(F)(F)C(F)(F)F | Non-toxic | Non-toxic | Active | Active | ≤ 50 | Active |  | Active |  | Active
N#Cc1ccc(C(=O)/C=C(\N)C(F)(F)F)cc1 | Non-toxic | Non-toxic | Active | Active | ≤ 50 | Active |  |  |  | 
CC(C)(C)OC(=O)Nc1ccc(C(=O)/C=C(\N)C(F)(F)F)cc1 | Non-toxic | Non-toxic | Active | Active | ≤ 50 | Active |  |  |  | 
N/C(=C\C(=O)c1ccc2ccccc2c1)C(F)(F)F | Non-toxic | Non-toxic | Active | Active | ≤ 50 | Active |  |  |  | 
CC(=O)c1ccc(O)cc1 [4-HYDROXYACETOPHENONE] | Non-toxic | Non-toxic | Active | Active | ≤ 50 | Active |  | Active |  | Active
N/C(=C\C(=O)c1ccc(O)cc1)C(F)(F)F | Non-toxic | Non-toxic | Active | Active | ≤ 50 | Active |  | Active |  | 
N/C(=C\C(=O)c1cccc(Br)c1)C(F)(F)F | Non-toxic | Non-toxic | Active | Active | ≤ 50 | Active | Active | Active |  | 
